Converted amounts (≈) assume the structure as drawn. The source made the active and inactive calls. The calls are words filed in the database; no cut-off is given here.
Key:
[1] = system: Mycobacterium tuberculosis; experiment: Antibacterial activity against Mycobacterium tuberculosis H37Rv after 6 days by Alamar blue dye-based colorimetric assay; format: functional; conditions: 144 h
Method in brief: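 M. tuberculosis H37Rv grown to early-mid log phase in Middlebrook 7H9 with 10% OADC and 0.05% Tween 80, added to 1:2 serial compound dilutions, and grown for 6 days at 37°C. Alamar blue then added for a further 24 h. MIC taken as the concentration preventing visible growth and Alamar blue reduction in all replicates.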

[2] = system: Francisella tularensis; experiment: Antibacterial activity against Francisella tularensis LVS after 18 to 24 hrs by Alamar blue dye-based colorimetric assay; format: functional
[3] = system: Staphylococcus aureus; experiment: Antibacterial activity against methicillin-sensitive Staphylococcus aureus RN4220 after 18 to 24 hrs by Alamar blue dye-based colorimetric assay; format: functional
Method in brief: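 Two-fold serial dilutions from 512 down to 0.25 μg/mL in CAMHB (microbroth dilution); incubated 37 °C for 18–24 h, then Alamar Blue added for a further 4 h. Absorbance read at 570 and 600 nm; percent growth reduction plotted against concentration, MIC90 from non-linear regression; growth and MICs confirmed by optical density.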

[4] = system: Staphylococcus aureus; experiment: Antibacterial activity against methicillin-resistant Staphylococcus aureus BAA 1762 after 18 to 24 hrs by Alamar blue dye-based colorimetric assay; format: functional
[5] = system: Yersinia pestis; experiment: Antibacterial activity against Yersinia pestis A1122 after 18 to 24 hrs by Alamar blue dye-based colorimetric assay; format: functional
[6] = system: Burkholderia pseudomallei; experiment: Antibacterial activity against Burkholderia pseudomallei after 18 to 24 hrs by Alamar blue dye-based colorimetric assay; format: functional
[7] = system: Mycobacterium tuberculosis; experiment: Binding affinity to Mycobacterium tuberculosis wild type FabB expressed in Mycobacterium smegmatis MC2 155 by WaterLOGSY-based competition assay
[8] = molecular target: T1, 3-oxoacyl-[acyl-carrier-protein] synthase 2 (Staphylococcus aureus, UniProt Q5TKS0); experiment: Binding affinity to Staphylococcus aureus wild type FabF expressed in Escherichia coli BL21 (DE3) PlysS cells by intrinsic tryptophan fluorescence quenching-based fluorimetric method
T1 sequence (Q5TKS0 whole entry): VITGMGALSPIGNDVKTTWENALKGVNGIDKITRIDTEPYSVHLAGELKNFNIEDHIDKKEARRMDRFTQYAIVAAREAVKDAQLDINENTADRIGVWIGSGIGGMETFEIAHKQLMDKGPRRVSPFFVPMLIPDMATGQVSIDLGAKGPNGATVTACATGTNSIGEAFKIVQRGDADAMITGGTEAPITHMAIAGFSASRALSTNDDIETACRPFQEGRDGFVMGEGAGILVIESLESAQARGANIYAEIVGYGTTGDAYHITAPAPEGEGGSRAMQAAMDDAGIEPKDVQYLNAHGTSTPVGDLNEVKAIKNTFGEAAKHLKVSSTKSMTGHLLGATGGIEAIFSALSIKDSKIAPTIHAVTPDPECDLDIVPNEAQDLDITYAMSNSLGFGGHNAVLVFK

[9] = Binding affinity to Mycobacterium tuberculosis wild type FabB expressed in Mycobacterium smegmatis MC2 155 by intrinsic tryptophan fluorescence quenching-based fluorimetric method
Method in brief: (§1)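 Kd by quenching of intrinsic tryptophan fluorescence (excitation 280 nm, emission 337 nm). Inhibitor stocks in DMSO or buffer were titrated into 1 μM His-tag-purified enzyme in 50 mM Tris-HCl, 150 mM NaCl, 1 mM DTT, pH 8.5. mtFabB was expressed in M. smegmatis MC²155; saFabF was expressed in E. coli BL21(DE3) pLysS.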

[10] = molecular target: 3-oxoacyl-[acyl-carrier-protein] synthase 2 (Staphylococcus aureus, UniProt Q5TKS0, C165Q); experiment: Binding affinity to Staphylococcus aureus FabF C165Q mutant expressed in Escherichia coli BL21 (DE3) PlysS cells by intrinsic tryptophan fluorescence quenching-based fluorimetric method; method in brief: as §1
[11] = system: Staphylococcus aureus; experiment: Antibacterial activity against methicillin-resistant Staphylococcus aureus BAA 1762 infected in Swiss Webster mouse assessed as increase in survival rate at 100 mg/kg, sc administered 1 and 25 hrs post infection measured twice a day for 5 days relative to vehicle-treated control; format: functional, organism-based
Method in brief: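 Mice made neutropenic with cyclophosphamide 4 days and 1 day before infection. MRSA BAA 1762 was given IP as 0.5 mL of 5×10⁷ cells/mL in BHI. Analogues in water/ethanol, or vancomycin in water, were dosed SC at 100 mg/kg/inj at 1 and 25 h post infection. Survival was checked every 12 h for 5 days, n=6–7 per group. Average survival time was compared with vehicle by one-tailed t test.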

[12] = system: Klebsiella pneumoniae; experiment: Antibacterial activity against Klebsiella pneumoniae KPC2ST258 infected in Swiss Webster mouse assessed as survival time at 100 mg/kg, sc administered 1, 12 and 24 hrs post infection measured every 12 hrs for 7 days; format: functional
Method in brief: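 K. pneumoniae KPC2ST258 was given IP as 5×10⁶ cfu in BHI broth. Drugs in saline/PEG400/ethanol (40/20/40) were injected SC at 100 mg/kg/inj at 1, 12 and 24 h post infection. Mice were checked every 12 h for 7 days, n=8–10 per group. Average survival time was compared with vehicle by one-tailed t test.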

SMILES	MIC90 [1]	MIC90 [2]	MIC90 [3]	MIC90 [4]	MIC90 [5]	Activity [6]	Activity [7]	Kd [8]	Ki [9]	Kd [10]	Activity [11]	MSD [12]
C=C/C(C)=C/[C@@]1(C)SC(=O)C(CCCCc2ccc(F)cc2)=C1O	> 100 µg/mL	3.1 µg/mL (≈ 8.95 µM)	> 64 µg/mL	75 µg/mL (≈ 216 µM)	> 250 µg/mL	inactive						
C=C/C(C)=C/[C@@]1(C)SC(=O)C(CCc2ccc(C)cc2)=C1O		3.4 µg/mL (≈ 10.8 µM)	> 64 µg/mL	> 100 µg/mL	> 250 µg/mL							
C=C/C(C)=C/[C@@]1(C)SC(=O)C(CCc2ccc(Cl)cc2)=C1O	100 µg/mL (≈ 299 µM)	3.1 µg/mL (≈ 9.26 µM)	64 µg/mL (≈ 191 µM)	100 µg/mL (≈ 299 µM)	> 250 µg/mL	inactive						
C=C/C(C)=C/[C@@]1(C)SC(=O)C(C(=O)CCCCCN=[N+]=[N-])=C1O			16 µg/mL (≈ 47.7 µM)	16 µg/mL (≈ 47.7 µM)								
C=C/C(C)=C/[C@@]1(C)SC(=O)C(CCC)=C1O	25 µg/mL (≈ 105 µM)	25.8 µg/mL (≈ 108 µM)	> 200 µg/mL	> 200 µg/mL	> 250 µg/mL	inactive						
C=C/C(C)=C/[C@@]1(C)SC(=O)C=C1OCC(=O)NCCn1cc(CNC(=O)[C@H](O)C(C)(C)CO)nn1	100 µg/mL (≈ 197 µM)	159 µg/mL (≈ 313 µM)	> 64 µg/mL	> 64 µg/mL			inactive					
C=C/C(C)=C/[C@@]1(C)SC(=O)C(CCCCc2ccc(Br)cc2)=C1O	12.5 µg/mL (≈ 30.7 µM)	2.2 µg/mL (≈ 5.4 µM)	32 µg/mL (≈ 78.6 µM)	50 µg/mL (≈ 123 µM)	> 250 µg/mL			92 µM				
C=C/C(C)=C/[C@@]1(C)SC(=O)C(CCCCN=[N+]=[N-])=C1O	100 µg/mL (≈ 341 µM)	15.3 µg/mL (≈ 52.1 µM)	> 64 µg/mL	> 100 µg/mL	> 250 µg/mL			107 µM				
C=C/C(C)=C/[C@@]1(C)SC(=O)C=C1OCC(=O)NCCNC(=O)OC(C)(C)C	> 100 µg/mL	54 µg/mL (≈ 136 µM)	> 64 µg/mL	> 64 µg/mL			inactive		> 200 µM			
C=C/C(C)=C/[C@@]1(C)SC(=O)C(C(=O)OC)=C1O	100 µg/mL (≈ 393 µM)	58.2 µg/mL (≈ 229 µM)	> 64 µg/mL	> 64 µg/mL	> 250 µg/mL	inactive						
C=C/C(C)=C/[C@@]1(C)SC(=O)C(C(=O)c2ccccc2C(=O)O)=C1O	50 µg/mL (≈ 145 µM)	15.9 µg/mL (≈ 46.2 µM)	32 µg/mL (≈ 92.9 µM)	32 µg/mL (≈ 92.9 µM)	> 250 µg/mL	inactive						
C=C/C(C)=C/[C@@]1(C)SC(=O)C(CCCN=[N+]=[N-])=C1O	100 µg/mL (≈ 358 µM)	23.6 µg/mL (≈ 84.5 µM)	> 64 µg/mL	> 100 µg/mL	> 250 µg/mL							
C=C/C(C)=C/[C@@]1(C)SC(=O)C(C(C)=O)=C1O	12.5 µg/mL (≈ 52.5 µM)	8.8 µg/mL (≈ 36.9 µM)	64 µg/mL (≈ 269 µM)	32 µg/mL (≈ 134 µM)	> 250 µg/mL	inactive		14.2 µM		11.9 µM	Active	4.6 days
C=C/C(C)=C/[C@@]1(C)SC(=O)C(C(=O)CCCCCc2ccc(-c3ccccc3)cc2)=C1O	50 µg/mL (≈ 112 µM)	0.21 µg/mL (≈ 0.47 µM)	0.5 µg/mL (≈ 1.12 µM)	1 µg/mL (≈ 2.24 µM)	> 250 µg/mL	inactive		35.2 µM		33 µM	Active	

Source: ChEMBL document CHEMBL4425098, “Thiolactomycin-Based Inhibitors of Bacterial β-Ketoacyl-ACP Synthases with in Vivo Activity” (J Med Chem, 2016)
